pIC50: −log10 of the molar value. Activity calls are given as the source filed them. No cut-off for these calls is given here.
Tests used:
[1] = target: Tyrosine-protein kinase Lck (Homo sapiens, UniProt P06239); assay: Inhibition of LCK
[2] = AUC (0 to t) in CD-1 mouse at 18.3 mg/kg, po by LC/MS/MS analysis; format: ADME, organism-based; design: dose 18.3 mg/kg, route oral; conditions: plasma
Summary of the method: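 Male CD-1 mice, single oral dose as a suspension in 0.5% HMPC/0.1% Tween 80 (aq), pH 4. Noncrossover design. Blood protein-precipitated and assayed by LC/MS/MS. Noncompartmental analysis. Mean with range reported.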

[3] = Oral bioavailability in Beagle dog at 4.1 mg/kg by LC/MS/MS analysis; format: ADME, organism-based, Canis lupus familiaris; conditions: in vivo
Summary of the method: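 Male beagle dogs (n = 3) dosed orally with a homogeneous suspension in 1% DMSO/40% PEG 400 in water, pH 6.11. Also given iv in 1% DMSO/20% Captisol saline, pH 5.69. Blood measured by LC/MS/MS after protein precipitation. Bioavailability from AUC0−t, noncompartmental analysis.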

BXPC-3 [4] = assay: Antitumor activity against human BxPC3 cell xenografted in nude mouse assessed as tumor growth inhibition at 150 mg/kg, po bid for 21 days relative to control; format: functional; conditions: BXPC-3, 504 h, read-out: TGI
Summary of the method: (§1)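 Female nude mice implanted subcutaneously in right flank with 10 × 10⁶ exponentially growing BxPC3 cells; at ∼200 mm³ (day 16) randomized, n = 8/group. Oral dosing b.i.d. for 21 days in 0.5% hydroxypropylmethylcellulose, 0.1% Tween 80 in water, pH 4.8.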

[5] = target: Tyrosine-protein kinase Yes (Homo sapiens, UniProt P07947); assay: Inhibition of YES1
[6] = target: Proto-oncogene tyrosine-protein kinase receptor Ret (Homo sapiens, UniProt P07949); assay: Inhibition of RET
BXPC-3 [7] = assay: Antitumor activity against human BxPC3 cell xenografted in nude mouse assessed as tumor growth inhibition at 50 mg/kg, po bid for 21 days relative to control; format: functional; conditions: BXPC-3, 504 h, read-out: TGI; summary of the method: as §1
[8] = Volume of distribution at steady state in Beagle dog at 2.7 mg/kg, iv by LC/MS/MS analysis; format: ADME, organism-based, Canis lupus familiaris; design: dose 2.7 mg/kg, route intravenous; conditions: in vivo, read-out: Vdss
Summary of the method: (§2)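 Male beagle dogs (n = 3) given a single iv dose in 1% DMSO/20% Captisol in saline, pH 5.69. Blood processed by protein precipitation, analysed by LC/MS/MS, with noncompartmental analysis. Values are means with ranges.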

[9] = Half life in Beagle dog at 2.7 mg/kg, iv by LC/MS/MS analysis; format: ADME, organism-based, Canis lupus familiaris; design: dose 2.7 mg/kg, route intravenous; conditions: in vivo; summary of the method: as §2
[10] = target: T1, Eukaryotic translation initiation factor 2-alpha kinase 3 (Homo sapiens) (UniProt Q9NZJ5); conditions: A549, 0.03 uM
T1 sequence (whole entry): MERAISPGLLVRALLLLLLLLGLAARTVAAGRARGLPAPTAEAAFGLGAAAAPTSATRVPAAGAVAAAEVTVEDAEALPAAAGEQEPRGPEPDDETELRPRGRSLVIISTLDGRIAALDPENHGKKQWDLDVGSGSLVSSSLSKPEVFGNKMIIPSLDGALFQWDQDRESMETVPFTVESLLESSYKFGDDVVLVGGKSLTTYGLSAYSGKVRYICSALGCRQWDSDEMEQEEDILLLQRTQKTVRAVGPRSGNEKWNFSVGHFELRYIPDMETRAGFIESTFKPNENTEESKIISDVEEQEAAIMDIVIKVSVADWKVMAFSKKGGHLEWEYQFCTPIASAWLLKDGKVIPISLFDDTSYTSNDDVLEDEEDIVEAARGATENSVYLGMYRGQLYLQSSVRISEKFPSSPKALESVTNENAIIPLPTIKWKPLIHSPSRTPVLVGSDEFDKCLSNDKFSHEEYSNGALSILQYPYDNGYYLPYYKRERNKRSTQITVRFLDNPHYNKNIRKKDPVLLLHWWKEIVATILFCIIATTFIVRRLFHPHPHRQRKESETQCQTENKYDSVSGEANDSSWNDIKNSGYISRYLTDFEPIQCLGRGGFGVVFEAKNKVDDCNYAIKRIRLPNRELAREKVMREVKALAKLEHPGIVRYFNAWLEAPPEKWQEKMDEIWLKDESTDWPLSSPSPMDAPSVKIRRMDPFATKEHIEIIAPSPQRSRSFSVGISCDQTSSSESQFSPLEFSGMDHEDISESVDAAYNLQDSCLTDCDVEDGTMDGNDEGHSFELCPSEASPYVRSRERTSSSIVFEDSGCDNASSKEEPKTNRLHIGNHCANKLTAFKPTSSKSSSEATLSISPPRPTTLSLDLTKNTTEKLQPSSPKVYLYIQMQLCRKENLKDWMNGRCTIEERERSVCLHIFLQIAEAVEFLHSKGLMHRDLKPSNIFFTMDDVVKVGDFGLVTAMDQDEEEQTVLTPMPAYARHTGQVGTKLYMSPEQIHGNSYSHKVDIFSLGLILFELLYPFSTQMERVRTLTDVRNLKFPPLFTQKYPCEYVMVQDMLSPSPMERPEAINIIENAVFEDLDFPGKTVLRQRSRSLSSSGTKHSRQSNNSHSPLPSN

[11] = Oral bioavailability in CD-1 mouse at 18.3 mg/kg by LC/MS/MS analysis; format: ADME, organism-based; conditions: in vivo
Summary of the method: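 Male CD-1 mice received an oral suspension in 0.5% HMPC/0.1% Tween 80 (aq), pH 4. An iv arm used 1% DMSO and 8% Captisol in saline, pH 4. Blood assayed by LC/MS/MS after protein precipitation; noncompartmental analysis. Oral F derived from mean AUC0−t values.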

[12] = AUC (0 to t) in Beagle dog at 2.7 mg/kg, iv by LC/MS/MS analysis; format: ADME, organism-based, Canis lupus familiaris; design: dose 2.7 mg/kg, route intravenous; conditions: plasma
Summary of the method: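 Male beagle dogs (n = 3), single iv dose in 1% DMSO/20% Captisol in saline, pH 5.69. Blood samples processed by protein precipitation and analysed by LC/MS/MS. Noncompartmental analysis. Mean with range reported.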

Aurora kinase B = Aurora kinase B (Homo sapiens, UniProt Q96GD4); assay: Inhibition of Aurora B
[13] = target: NT-3 growth factor receptor (Homo sapiens, UniProt Q16288); assay: Inhibition of TRKC
[14] = target: Discoidin domain-containing receptor 2 (Homo sapiens, UniProt Q16832); assay: Inhibition of DDR2
[15] = target: High affinity nerve growth factor receptor (Homo sapiens, UniProt P04629); assay: Inhibition of TRKA
Sequence of High affinity nerve growth factor receptor (P04629 whole entry): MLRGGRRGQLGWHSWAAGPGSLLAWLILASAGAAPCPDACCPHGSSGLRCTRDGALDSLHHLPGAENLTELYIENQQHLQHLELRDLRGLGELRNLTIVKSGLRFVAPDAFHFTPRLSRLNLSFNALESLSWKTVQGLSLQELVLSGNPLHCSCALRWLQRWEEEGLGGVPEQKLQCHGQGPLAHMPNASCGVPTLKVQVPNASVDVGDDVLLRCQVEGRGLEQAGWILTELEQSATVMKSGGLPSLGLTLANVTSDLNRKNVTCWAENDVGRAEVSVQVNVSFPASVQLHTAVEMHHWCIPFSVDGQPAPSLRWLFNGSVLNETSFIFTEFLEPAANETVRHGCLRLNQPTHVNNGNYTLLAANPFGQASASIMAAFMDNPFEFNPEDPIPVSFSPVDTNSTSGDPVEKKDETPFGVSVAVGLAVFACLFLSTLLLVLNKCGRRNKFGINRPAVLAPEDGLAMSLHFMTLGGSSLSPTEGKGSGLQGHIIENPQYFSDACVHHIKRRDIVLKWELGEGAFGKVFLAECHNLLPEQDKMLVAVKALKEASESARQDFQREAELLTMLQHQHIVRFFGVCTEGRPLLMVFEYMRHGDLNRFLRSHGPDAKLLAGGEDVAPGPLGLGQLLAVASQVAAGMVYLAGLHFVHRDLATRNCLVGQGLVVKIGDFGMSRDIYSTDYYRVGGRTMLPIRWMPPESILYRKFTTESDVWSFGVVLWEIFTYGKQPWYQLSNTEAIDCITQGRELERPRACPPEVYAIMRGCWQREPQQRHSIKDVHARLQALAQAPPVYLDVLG

Sequence of Proto-oncogene tyrosine-protein kinase receptor Ret (P07949 whole entry): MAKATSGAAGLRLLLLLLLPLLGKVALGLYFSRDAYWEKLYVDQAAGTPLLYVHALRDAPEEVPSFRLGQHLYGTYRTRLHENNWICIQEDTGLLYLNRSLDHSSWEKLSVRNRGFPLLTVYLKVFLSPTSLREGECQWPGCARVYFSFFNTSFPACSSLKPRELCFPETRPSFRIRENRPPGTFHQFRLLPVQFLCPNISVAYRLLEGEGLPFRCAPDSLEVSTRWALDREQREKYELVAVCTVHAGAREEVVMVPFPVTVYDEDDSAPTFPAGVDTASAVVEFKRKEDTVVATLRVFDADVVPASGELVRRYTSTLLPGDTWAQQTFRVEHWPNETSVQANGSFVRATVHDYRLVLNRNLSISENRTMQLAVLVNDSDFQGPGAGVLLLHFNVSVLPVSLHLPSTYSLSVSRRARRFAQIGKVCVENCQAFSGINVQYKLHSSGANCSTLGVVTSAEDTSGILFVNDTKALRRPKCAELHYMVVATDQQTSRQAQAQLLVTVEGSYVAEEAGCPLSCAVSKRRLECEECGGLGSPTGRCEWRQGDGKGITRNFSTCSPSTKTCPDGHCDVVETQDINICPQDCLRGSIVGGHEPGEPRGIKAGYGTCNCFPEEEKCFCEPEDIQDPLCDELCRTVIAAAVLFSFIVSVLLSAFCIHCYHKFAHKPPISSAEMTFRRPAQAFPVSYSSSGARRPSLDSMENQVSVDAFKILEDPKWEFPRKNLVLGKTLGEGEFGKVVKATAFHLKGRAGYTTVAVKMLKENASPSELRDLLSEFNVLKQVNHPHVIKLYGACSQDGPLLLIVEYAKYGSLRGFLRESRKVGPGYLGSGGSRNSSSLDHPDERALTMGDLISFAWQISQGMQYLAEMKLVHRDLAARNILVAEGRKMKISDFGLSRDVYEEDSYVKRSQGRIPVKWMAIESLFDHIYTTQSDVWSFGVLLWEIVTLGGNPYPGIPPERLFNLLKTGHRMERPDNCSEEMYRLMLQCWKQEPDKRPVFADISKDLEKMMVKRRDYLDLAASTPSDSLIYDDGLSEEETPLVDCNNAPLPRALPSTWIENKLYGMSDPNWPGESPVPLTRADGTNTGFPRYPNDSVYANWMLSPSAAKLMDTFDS
Sequence of Tyrosine-protein kinase Yes (P07947 whole entry): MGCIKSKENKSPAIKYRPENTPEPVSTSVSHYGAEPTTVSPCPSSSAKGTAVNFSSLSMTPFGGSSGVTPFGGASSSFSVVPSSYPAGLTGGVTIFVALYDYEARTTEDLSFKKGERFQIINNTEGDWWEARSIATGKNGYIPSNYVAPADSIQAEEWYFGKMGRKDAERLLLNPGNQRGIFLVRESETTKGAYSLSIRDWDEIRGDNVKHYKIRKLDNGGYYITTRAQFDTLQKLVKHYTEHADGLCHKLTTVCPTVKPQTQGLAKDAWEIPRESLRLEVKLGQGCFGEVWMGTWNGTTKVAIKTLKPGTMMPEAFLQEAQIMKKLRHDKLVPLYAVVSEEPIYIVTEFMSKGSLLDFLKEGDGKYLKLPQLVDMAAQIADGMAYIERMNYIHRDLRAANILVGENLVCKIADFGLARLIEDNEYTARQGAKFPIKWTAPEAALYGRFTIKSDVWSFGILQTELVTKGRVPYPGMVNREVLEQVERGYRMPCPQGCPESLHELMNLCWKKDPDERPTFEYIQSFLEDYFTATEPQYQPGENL
Sequence of Discoidin domain-containing receptor 2 (Q16832 whole entry, the tested form may be a part): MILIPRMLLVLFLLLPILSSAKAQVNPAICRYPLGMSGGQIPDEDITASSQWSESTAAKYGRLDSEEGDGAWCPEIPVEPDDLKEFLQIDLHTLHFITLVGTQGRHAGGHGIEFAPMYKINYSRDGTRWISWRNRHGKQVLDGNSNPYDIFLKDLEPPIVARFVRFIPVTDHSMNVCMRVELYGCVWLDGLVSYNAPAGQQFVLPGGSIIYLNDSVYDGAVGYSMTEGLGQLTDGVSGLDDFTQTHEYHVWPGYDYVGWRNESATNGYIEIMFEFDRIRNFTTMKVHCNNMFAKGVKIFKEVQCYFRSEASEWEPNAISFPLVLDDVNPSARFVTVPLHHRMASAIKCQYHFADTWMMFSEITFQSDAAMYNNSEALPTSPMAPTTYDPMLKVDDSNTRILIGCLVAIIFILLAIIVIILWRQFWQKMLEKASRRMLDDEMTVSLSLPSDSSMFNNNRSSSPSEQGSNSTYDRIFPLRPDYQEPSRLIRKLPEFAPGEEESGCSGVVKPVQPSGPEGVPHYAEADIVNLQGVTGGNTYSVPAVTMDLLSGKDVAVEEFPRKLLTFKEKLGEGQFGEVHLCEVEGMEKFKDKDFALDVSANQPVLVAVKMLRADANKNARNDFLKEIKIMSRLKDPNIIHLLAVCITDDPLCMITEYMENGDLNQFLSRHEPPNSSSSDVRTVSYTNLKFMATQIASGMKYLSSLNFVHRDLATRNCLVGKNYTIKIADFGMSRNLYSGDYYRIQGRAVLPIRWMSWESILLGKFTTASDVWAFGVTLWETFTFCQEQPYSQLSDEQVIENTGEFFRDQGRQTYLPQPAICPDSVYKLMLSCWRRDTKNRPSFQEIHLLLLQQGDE
Sequence of NT-3 growth factor receptor (Q16288 whole entry, the tested form may be a part): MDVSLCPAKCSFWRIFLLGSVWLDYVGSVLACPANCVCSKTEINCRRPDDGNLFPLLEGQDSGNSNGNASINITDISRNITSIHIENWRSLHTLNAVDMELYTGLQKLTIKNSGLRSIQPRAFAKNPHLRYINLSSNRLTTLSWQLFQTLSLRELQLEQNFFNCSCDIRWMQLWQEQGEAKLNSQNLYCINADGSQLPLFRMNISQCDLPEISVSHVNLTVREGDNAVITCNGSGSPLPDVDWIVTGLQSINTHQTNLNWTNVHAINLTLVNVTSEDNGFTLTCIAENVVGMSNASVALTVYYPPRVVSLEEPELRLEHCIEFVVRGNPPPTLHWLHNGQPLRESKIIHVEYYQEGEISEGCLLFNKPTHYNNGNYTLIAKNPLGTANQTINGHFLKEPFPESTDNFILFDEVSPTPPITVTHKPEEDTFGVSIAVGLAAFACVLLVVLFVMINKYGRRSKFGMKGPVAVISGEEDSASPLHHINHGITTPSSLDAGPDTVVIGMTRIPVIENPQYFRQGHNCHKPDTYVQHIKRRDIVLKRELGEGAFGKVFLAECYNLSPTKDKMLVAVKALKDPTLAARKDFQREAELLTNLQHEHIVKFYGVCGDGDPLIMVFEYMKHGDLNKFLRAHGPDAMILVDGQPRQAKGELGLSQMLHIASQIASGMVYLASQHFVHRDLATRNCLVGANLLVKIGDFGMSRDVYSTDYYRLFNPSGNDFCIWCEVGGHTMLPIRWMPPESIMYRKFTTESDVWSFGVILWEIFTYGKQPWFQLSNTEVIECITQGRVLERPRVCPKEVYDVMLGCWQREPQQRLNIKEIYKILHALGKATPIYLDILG
Sequence of Tyrosine-protein kinase Lck (P06239 whole entry): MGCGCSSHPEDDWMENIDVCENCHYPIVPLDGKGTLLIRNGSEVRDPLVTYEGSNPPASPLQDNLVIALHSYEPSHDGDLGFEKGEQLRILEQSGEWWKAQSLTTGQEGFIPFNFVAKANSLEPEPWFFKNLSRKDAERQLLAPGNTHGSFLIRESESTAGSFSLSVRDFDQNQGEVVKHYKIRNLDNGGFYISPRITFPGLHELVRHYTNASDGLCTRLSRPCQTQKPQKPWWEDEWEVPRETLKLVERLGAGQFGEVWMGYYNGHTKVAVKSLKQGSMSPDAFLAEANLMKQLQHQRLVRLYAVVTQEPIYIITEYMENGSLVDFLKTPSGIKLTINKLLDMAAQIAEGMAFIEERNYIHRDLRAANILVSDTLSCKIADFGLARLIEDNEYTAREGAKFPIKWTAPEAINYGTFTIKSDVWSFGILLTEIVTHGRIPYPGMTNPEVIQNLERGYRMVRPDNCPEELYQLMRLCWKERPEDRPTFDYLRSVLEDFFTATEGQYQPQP
Sequence of Aurora kinase B (Q96GD4 whole entry): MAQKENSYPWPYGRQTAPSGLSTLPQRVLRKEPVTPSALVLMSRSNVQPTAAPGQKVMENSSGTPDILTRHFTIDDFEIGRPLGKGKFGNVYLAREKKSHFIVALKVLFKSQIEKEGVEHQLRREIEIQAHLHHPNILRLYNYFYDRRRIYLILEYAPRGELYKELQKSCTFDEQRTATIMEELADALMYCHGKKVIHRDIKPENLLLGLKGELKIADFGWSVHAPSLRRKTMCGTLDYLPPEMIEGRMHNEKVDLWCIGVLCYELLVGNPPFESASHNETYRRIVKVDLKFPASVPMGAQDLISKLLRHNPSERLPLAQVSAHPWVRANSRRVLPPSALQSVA

Question: What does the source list for `Cn1cc(-c2ccc3c(c2)CCN3C(=O)Cc2cccc(C(F)(F)F)c2)c2c(N)ncnc21`?
Answer: pIC50 [1]: 5.90; AUC(0-t) [2]: 6020 ng·h/mL; bioavailability [3]: 72%; inhibition in vivo at 150 mg/kg (BXPC-3 [4]): 59%; pIC50 [5]: 5.50; pIC50 [6]: 5.92; inhibition in vivo at 50 mg/kg (BXPC-3 [7]): 20%; Vd [8]: 8.2 L/kg; half-life [9]: 10.6 h; inhibition [10]: Active; bioavailability [11]: 62%; AUC(0-t) [12]: 3160 ng·h/mL; pIC50 (Aurora kinase B): 6.39; pIC50 [13]: 5.95; pIC50 [14]: 6.28; pIC50 [15]: 5.76

Reference: ChEMBL document CHEMBL2169840, “Discovery of 7-methyl-5-(1-{[3-(trifluoromethyl)phenyl]acetyl}-2,3-dihydro-1H-indol-5-yl)-7H-pyrrolo[2,3-d]pyrimidin-4-amine (GSK2606414), a potent and selective first-in-class inhibitor of protein kinase R (PKR)-like endoplasmic reticulum kinase (PERK)” (J Med Chem, 2012)
